# ChEMBL document CHEMBL4689842, “EUbOPEN Chemogenomics Library wave 1” (2021)
# Tested on: HEK-293T
# Assay: Multiplex assay against HEK293T;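 for Population Tubulin-Different-Phenotype (%): share of the cells with healthy nuclei that show this phenotype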
# Type: toxicity, cell-based
# Conditions: human
# Outline: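 Compound was added to live cells that had been stained at seeding with Hoechst33342, BioTracker Green Microtubule Cytoskeleton Dye, MitoTracker Red and Annexin V Alexa Fluor 680, and imaging followed on a CQ1 microscope at 37°C and 5% CO2. CellPathfinder machine-learning gating divided cells into Hoechst high-intensity objects or normal cells, normal cells into healthy, pyknosed or fragmented nuclei, and pyknosed cells into mitotic or apoptotic. Tubulin, mitochondrial-mass and membrane-permeability phenotypes are per cents of healthy-nucleus cells.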
# [1] = 12 h, 1 µM, compound concentration 1 uM, replicate 1
# [2] = 12 h, 1 µM, compound concentration 1 uM, replicate 2
# [3] = 12 h, 10 µM, compound concentration 10 uM, replicate 1
# [4] = 12 h, 10 µM, compound concentration 10 uM, replicate 2
# [5] = 24 h, 1 µM, compound concentration 1 uM, replicate 1
# [6] = 24 h, 1 µM, compound concentration 1 uM, replicate 2
# [7] = 24 h, 10 µM, compound concentration 10 uM, replicate 1
# [8] = 24 h, 10 µM, compound concentration 10 uM, replicate 2
# [9] = 48 h, 1 µM, compound concentration 1 uM, replicate 1
# [10] = 48 h, 1 µM, compound concentration 1 uM, replicate 2
# [11] = 48 h, 10 µM, compound concentration 10 uM, replicate 1
# [12] = 48 h, 10 µM, compound concentration 10 uM, replicate 2
compound,measurement,setting,value
CCC(=O)O[C@]1(C(=O)SCF)[C@H](C)C[C@H]2[C@@H]3C[C@H](F)C4=CC(=O)C=C[C@]4(C)[C@@]3(F)[C@@H](O)C[C@@]21C [FLUTICASONE PROPIONATE],Population Apoptotic (%),[1],51%
same,Population Fragmented Nuclei (%),[1],10%
same,Population Healthy Nuclei (%),[1],33%
same,Population Hoechst High Intensity Objects (%),[1],11%
same,Population Membrane Permeable-Phenotype (%),[1],0%
same,Population Mitochondria Different-Phenotype (%),[1],87%
same,Population Mitotic Cells (%),[1],48%
same,Population Normal (%),[1],88%
same,Population Pyknosed Nuclei (%),[1],56%
same,Population Tubulin-Different-Phenotype (%),[1],52%
same,Total Cell Count,[1],253
same,Population Apoptotic (%),[2],9%
same,Population Fragmented Nuclei (%),[2],4%
same,Population Healthy Nuclei (%),[2],46%
same,Population Hoechst High Intensity Objects (%),[2],2%
same,Population Membrane Permeable-Phenotype (%),[2],7%
same,Population Mitochondria Different-Phenotype (%),[2],13%
same,Population Mitotic Cells (%),[2],90%
same,Population Normal (%),[2],97%
same,Population Pyknosed Nuclei (%),[2],48%
same,Population Tubulin-Different-Phenotype (%),[2],19%
same,Total Cell Count,[2],273
same,Population Apoptotic (%),[3],68%
same,Population Fragmented Nuclei (%),[3],11%
same,Population Healthy Nuclei (%),[3],32%
same,Population Hoechst High Intensity Objects (%),[3],15%
same,Population Membrane Permeable-Phenotype (%),[3],1%
same,Population Mitochondria Different-Phenotype (%),[3],89%
same,Population Mitotic Cells (%),[3],31%
same,Population Normal (%),[3],84%
same,Population Pyknosed Nuclei (%),[3],56%
same,Population Tubulin-Different-Phenotype (%),[3],78%
same,Total Cell Count,[3],203
same,Population Apoptotic (%),[4],25%
same,Population Fragmented Nuclei (%),[4],4%
same,Population Healthy Nuclei (%),[4],27%
same,Population Hoechst High Intensity Objects (%),[4],6%
same,Population Membrane Permeable-Phenotype (%),[4],8%
same,Population Mitochondria Different-Phenotype (%),[4],54%
same,Population Mitotic Cells (%),[4],74%
same,Population Normal (%),[4],93%
same,Population Pyknosed Nuclei (%),[4],68%
same,Population Tubulin-Different-Phenotype (%),[4],60%
same,Total Cell Count,[4],187
same,Population Apoptotic (%),[5],59%
same,Population Fragmented Nuclei (%),[5],10%
same,Population Healthy Nuclei (%),[5],41%
same,Population Hoechst High Intensity Objects (%),[5],17%
same,Population Membrane Permeable-Phenotype (%),[5],6%
same,Population Mitochondria Different-Phenotype (%),[5],68%
same,Population Mitotic Cells (%),[5],40%
same,Population Normal (%),[5],82%
same,Population Pyknosed Nuclei (%),[5],48%
same,Population Tubulin-Different-Phenotype (%),[5],40%
same,Total Cell Count,[5],273
same,Population Apoptotic (%),[6],7%
same,Population Fragmented Nuclei (%),[6],3%
same,Population Healthy Nuclei (%),[6],67%
same,Population Hoechst High Intensity Objects (%),[6],1%
same,Population Mitochondria Different-Phenotype (%),[6],12%
same,Population Mitotic Cells (%),[6],92%
same,Population Normal (%),[6],98%
same,Population Pyknosed Nuclei (%),[6],29%
same,Population Tubulin-Different-Phenotype (%),[6],22%
same,Total Cell Count,[6],322
same,Population Apoptotic (%),[7],61%
same,Population Fragmented Nuclei (%),[7],15%
same,Population Healthy Nuclei (%),[7],33%
same,Population Hoechst High Intensity Objects (%),[7],15%
same,Population Membrane Permeable-Phenotype (%),[7],0%
same,Population Mitochondria Different-Phenotype (%),[7],80%
same,Population Mitotic Cells (%),[7],38%
same,Population Normal (%),[7],84%
same,Population Pyknosed Nuclei (%),[7],50%
same,Population Tubulin-Different-Phenotype (%),[7],67%
same,Total Cell Count,[7],237
same,Population Apoptotic (%),[8],44%
same,Population Fragmented Nuclei (%),[8],11%
same,Population Healthy Nuclei (%),[8],44%
same,Population Hoechst High Intensity Objects (%),[8],3%
same,Population Membrane Permeable-Phenotype (%),[8],8%
same,Population Mitochondria Different-Phenotype (%),[8],43%
same,Population Mitotic Cells (%),[8],55%
same,Population Normal (%),[8],96%
same,Population Pyknosed Nuclei (%),[8],44%
same,Population Tubulin-Different-Phenotype (%),[8],53%
same,Total Cell Count,[8],226
same,Population Apoptotic (%),[9],50%
same,Population Fragmented Nuclei (%),[9],14%
same,Population Healthy Nuclei (%),[9],50%
same,Population Hoechst High Intensity Objects (%),[9],14%
same,Population Membrane Permeable-Phenotype (%),[9],2%
same,Population Mitochondria Different-Phenotype (%),[9],34%
same,Population Mitotic Cells (%),[9],50%
same,Population Normal (%),[9],85%
same,Population Pyknosed Nuclei (%),[9],35%
same,Population Tubulin-Different-Phenotype (%),[9],28%
same,Total Cell Count,[9],348
same,Population Apoptotic (%),[10],9%
same,Population Fragmented Nuclei (%),[10],4%
same,Population Healthy Nuclei (%),[10],81%
same,Population Hoechst High Intensity Objects (%),[10],2%
same,Population Membrane Permeable-Phenotype (%),[10],5%
same,Population Mitochondria Different-Phenotype (%),[10],3%
same,Population Mitotic Cells (%),[10],90%
same,Population Normal (%),[10],97%
same,Population Pyknosed Nuclei (%),[10],13%
same,Population Tubulin-Different-Phenotype (%),[10],23%
same,Total Cell Count,[10],621
same,Population Apoptotic (%),[11],67%
same,Population Fragmented Nuclei (%),[11],15%
same,Population Healthy Nuclei (%),[11],51%
same,Population Hoechst High Intensity Objects (%),[11],12%
same,Population Membrane Permeable-Phenotype (%),[11],10%
same,Population Mitochondria Different-Phenotype (%),[11],60%
same,Population Mitotic Cells (%),[11],32%
same,Population Normal (%),[11],87%
same,Population Pyknosed Nuclei (%),[11],33%
same,Population Tubulin-Different-Phenotype (%),[11],55%
same,Total Cell Count,[11],278
same,Population Apoptotic (%),[12],28%
same,Population Fragmented Nuclei (%),[12],7%
same,Population Healthy Nuclei (%),[12],74%
same,Population Hoechst High Intensity Objects (%),[12],5%
same,Population Membrane Permeable-Phenotype (%),[12],9%
same,Population Mitochondria Different-Phenotype (%),[12],22%
same,Population Mitotic Cells (%),[12],71%
same,Population Normal (%),[12],94%
same,Population Pyknosed Nuclei (%),[12],18%
same,Population Tubulin-Different-Phenotype (%),[12],52%
same,Total Cell Count,[12],330
